Laboratory results taken from publication PMC4562428 (Bioorganic & medicinal chemistry, 2015).
Structures can show the parent of a compound that is named as a salt. Where two headings read alike, the source gives them in different places.

How the values were obtained:
SERT = SERT (Rattus norvegicus, UniProt P31652); assay: [3H]5-HT release at SERT in rat brain synaptosomes; assay type: biochemical
In short: (§1)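 Rat synaptosomes in 1 μM reserpine (brain minus caudate/cerebellum for SERT and NET; caudate for DAT), preloaded 1 h in Krebs-phosphate with 5 nM [3H]5-HT (SERT) or 9 nM [3H]MPP+ (NET, DAT). Blockers of competing transporters were included. Test compound was run as 8-point curves from 10 to 10,000 nM, in triplicate on three occasions. Filtration and scintillation counting; EC50 from non-linear regression.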

NET = NET (Rattus norvegicus, UniProt Q63380); assay: [3H]MPP+ release at NET in rat brain synaptosomes; assay type: biochemical
Sequence of NET (Q63380 1-617): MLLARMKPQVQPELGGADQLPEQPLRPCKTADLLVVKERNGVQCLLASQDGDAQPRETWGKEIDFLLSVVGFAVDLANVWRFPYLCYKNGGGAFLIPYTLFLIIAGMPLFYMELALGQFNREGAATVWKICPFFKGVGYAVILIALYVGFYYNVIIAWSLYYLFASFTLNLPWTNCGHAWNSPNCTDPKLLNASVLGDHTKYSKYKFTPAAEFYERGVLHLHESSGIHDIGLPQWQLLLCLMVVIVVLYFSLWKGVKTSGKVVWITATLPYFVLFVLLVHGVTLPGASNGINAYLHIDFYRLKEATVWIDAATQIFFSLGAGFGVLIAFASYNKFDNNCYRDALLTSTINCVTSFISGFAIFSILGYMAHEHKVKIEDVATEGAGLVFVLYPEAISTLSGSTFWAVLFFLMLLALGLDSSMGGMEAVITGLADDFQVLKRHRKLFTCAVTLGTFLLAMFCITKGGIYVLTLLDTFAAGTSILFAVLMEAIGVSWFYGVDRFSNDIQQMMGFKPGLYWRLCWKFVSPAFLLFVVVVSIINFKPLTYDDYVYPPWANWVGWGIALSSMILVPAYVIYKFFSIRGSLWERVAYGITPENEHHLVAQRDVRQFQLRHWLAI

DAT = DAT (Rattus norvegicus, UniProt P23977); assay: [3H]MPP+ release at DAT in rat caudate synaptosomes; assay type: biochemical
Sequence of DAT (P23977 whole entry): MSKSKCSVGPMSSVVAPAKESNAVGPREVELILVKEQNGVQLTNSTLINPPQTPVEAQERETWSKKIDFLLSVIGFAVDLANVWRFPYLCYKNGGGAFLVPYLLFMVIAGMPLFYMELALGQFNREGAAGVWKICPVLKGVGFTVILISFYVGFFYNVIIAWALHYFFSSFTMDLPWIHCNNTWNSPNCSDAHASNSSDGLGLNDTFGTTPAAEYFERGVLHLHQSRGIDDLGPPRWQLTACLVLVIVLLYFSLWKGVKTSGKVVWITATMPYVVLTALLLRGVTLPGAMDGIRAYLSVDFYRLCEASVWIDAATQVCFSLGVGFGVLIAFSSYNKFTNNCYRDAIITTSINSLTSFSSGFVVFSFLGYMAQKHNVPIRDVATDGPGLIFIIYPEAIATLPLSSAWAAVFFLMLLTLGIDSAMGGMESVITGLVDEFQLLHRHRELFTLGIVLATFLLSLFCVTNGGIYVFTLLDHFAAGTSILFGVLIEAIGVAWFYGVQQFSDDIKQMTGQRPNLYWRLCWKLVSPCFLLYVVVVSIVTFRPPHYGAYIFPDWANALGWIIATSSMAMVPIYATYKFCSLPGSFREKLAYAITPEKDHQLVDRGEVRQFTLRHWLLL

SERT, DAT, and NET = assay type: biochemical, rat; conditions: SERT versus DAT and NET
In short: as §1

[1] = cited from earlier work; for MDMA-like effects in humans: human
[2] = S(+) versus R(−) isomer of EDMA

Sequence of SERT (P31652 whole entry): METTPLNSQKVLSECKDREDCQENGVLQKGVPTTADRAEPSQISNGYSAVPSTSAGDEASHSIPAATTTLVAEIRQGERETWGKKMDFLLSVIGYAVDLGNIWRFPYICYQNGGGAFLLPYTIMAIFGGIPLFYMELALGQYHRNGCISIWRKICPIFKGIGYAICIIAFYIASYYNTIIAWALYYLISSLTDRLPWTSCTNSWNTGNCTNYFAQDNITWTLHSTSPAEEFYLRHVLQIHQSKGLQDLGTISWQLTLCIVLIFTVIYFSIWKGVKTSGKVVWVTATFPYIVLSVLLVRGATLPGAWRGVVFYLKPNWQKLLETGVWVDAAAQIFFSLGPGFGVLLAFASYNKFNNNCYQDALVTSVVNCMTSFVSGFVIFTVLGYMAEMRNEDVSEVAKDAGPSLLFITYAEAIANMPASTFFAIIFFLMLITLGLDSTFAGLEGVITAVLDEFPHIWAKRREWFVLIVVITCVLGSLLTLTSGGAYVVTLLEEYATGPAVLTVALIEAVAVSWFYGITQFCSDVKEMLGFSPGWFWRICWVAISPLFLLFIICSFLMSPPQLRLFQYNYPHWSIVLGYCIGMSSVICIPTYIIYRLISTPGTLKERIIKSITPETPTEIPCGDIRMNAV

Question: With CN[C@@H](C)Cc1ccc2c(c1)OCCO2 [S(+)EDMA [(S)3], S(+)1-(3,4-Ethylenedioxyphenyl)-N-methyl-2-aminopropane hydrochloride] as the molecule, how does the “fold more potent than R(−) enantiomer at SERT” value (SERT; [2]) read?
Answer: The value was “about 6 fold”.

Question: What about the “fold more potent than R(−) enantiomer at NET” value (NET; [2]) of the same molecule?
Answer: Its value is 8 fold.

Question: And the “fold more potent than R(−) enantiomer at DAT” value (DAT; [2])?
Answer: The value was 50 fold.

Question: With CN[C@H](C)Cc1ccc2c(c1)OCCO2 [R(−)EDMA [(R)3], R(−)1-(3,4-Ethylenedioxyphenyl)-N-methyl-2-aminopropane hydrochloride] as the molecule, how does the “transporter selectivity as releaser” value (SERT, DAT, and NET) read?
Answer: Its value is “more SERT-selective”.

Question: Which results are given for CNC(C)Cc1ccc2c(c1)OCCO2 (racemic) [(±)EDMA (3), (±)-1-(3,4-Ethylenedioxyphenyl)-N-methyl-2-aminopropane hydrochloride]?
Answer: release potency at SERT relative to potency at DAT (SERT; SERT versus DAT): approximately six times; release potency at SERT relative to potency at NET (SERT; SERT versus NET): three times; potency as releaser at SERT relative to (±)MDMA (1) (SERT; compared with (±)MDMA (1)): approximately half the potency; fold less potent than (±)MDMA (1) as releaser at NET (NET; compared with (±)MDMA (1)): 4.5 fold; fold less potent than (±)MDMA (1) as releaser at DAT (DAT; compared with (±)MDMA (1)): 8 fold; MDMA-like effects in humans ([1]; 200 mg): fails to produce similar effects; MDMA-like effects in humans ([1]; 250 mg): threshold; transporter selectivity as releaser (SERT, DAT, and NET): slightly more selective for SERT over DAT and NET

Question: With CNC(C)Cc1ccc2c(c1)OCO2 (racemic) [(±)MDMA (1), N-methyl-(3,4-methylenedioxyphenyl)-2-aminopropane, reference compound] as the molecule, how does the “behaviorally active total human dose” value ([1]; p.o.) read?
Answer: Its value is 80 to 150 mg.

Question: And the “transporter selectivity as releaser” value (SERT, DAT, and NET)?
Answer: Its value is “nearly equipotent”.
